Assay results reported in article PMC7557949 (ACS Omega, 2020).
Values after ≈ are worked out from the molar mass of the structure shown.

How the values were obtained:
[1] = system: herpes simplex virus type 1 (HSV-1); experiment: Plaque assay, antiviral activity against HSV-1; type: cell-based; settings: for mean % of reduction, herpes simplex virus: nontoxic dose of compound, average of three independent measurements
K. pneumonia (ATCC:4415) [2] = experiment: MIC, twofold serial dilution in agar; type: cell-based; settings: Klebsiella pneumoniae, read-out: MIC, K. pneumonia (ATCC:4415)
coxsackievirus B4 (CBV4) = experiment: Plaque assay, antiviral activity against CBV4; type: cell-based; settings: nontoxic dose of compound; average of three independent measurements
Method in brief: (§1)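 Plaque reduction. Nontoxic dilutions of test compound were mixed 1:1 with virus at 1 × 105, 1 × 106 or 1 × 107, for 0.5 h at 37 °C. 10-fold dilutions went onto BGM (CBV4), FRHK4 (HAV HM 175) or Hep-2 (adenovirus 7), with 1 h adsorption at 37 °C. Overlay was 2× DMEM plus 1% agarose. Cells were formalin-fixed and crystal violet-stained, and plaques counted. Triplicate. IC50 is the half-maximal plaque-reduction concentration.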

[3] = system: hepatitis A virus HM 175 (HAV HM 175); experiment: Plaque assay, antiviral activity against HAV HM 175; type: cell-based; settings: for mean % of reduction, HAV HM 175: nontoxic dose of compound, average of three independent measurements
Method in brief: as §1

[4] = system: ED-43/SG-Feo (VYG) replicon of hepatitis C virus genotype 4a (HCVcc); experiment: Antiviral bioassay against ED-43/SG-Feo; type: cell-based; settings: nontoxic dose of compound; average of three independent measurements
Method in brief: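 Huh 7.5 cells carrying the ED-43/SG-Feo (VYG) HCV genotype 4a subgenomic replicon were treated with the nontoxic dose of test compound. Replicon RNA copies were quantified by TaqMan qRT-PCR, and the result was expressed as percent reduction.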

S. aureus (ATCC:6538) [5] = experiment: Agar well diffusion, inhibition zone; type: cell-based, Staphylococcus aureus; settings: for zone of inhibition at 15000 µg/mL: Staphylococcus aureus, 24 h, read-out: diameter of the IZ, S. aureus (ATCC:6538); for diameter of the IZ, S. aureus (ATCC:6538): 15 mg/mL, 100 μL per well, mm ± SD
Method in brief: (§2)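 Agar well diffusion. Saline inoculum adjusted to McFarland 0.5 ([…]), i.e. OD 0.13 at 625 nm, and swabbed over dried agar. After 15 min drying, 6 mm wells received 100 μL of test compound at 15 mg/mL. Plates incubated at 37 °C; bacterial zones read in mm after 24 h incubation […]. Triplicate, reported as mm ± SD. Gentamicin and ampicillin served as reference drugs.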

S. aureus (ATCC:6538) [6] = experiment: MIC, twofold serial dilution in agar; type: cell-based; settings: Staphylococcus aureus, read-out: MIC, S. aureus (ATCC:6538)
[7] = target: T1, dihydrofolate reductase (DHFR) (Homo sapiens, UniProt P00374); experiment: DHFR inhibitor screening assay; type: biochemical; settings: for IC50: IC50 on the DHFR, average of three measurements; for inhibition at 0.01 µg/mL: read-out: percent inhibition of DHFR at 0.01 (μg/mL); for inhibition at 0.1 µg/mL: read-out: percent inhibition of DHFR at 0.1 (μg/mL); for inhibition at 1 µg/mL: read-out: percent inhibition of DHFR at 1 (μg/mL); for inhibition at 10 µg/mL: read-out: percent inhibition of DHFR at 10 (μg/mL)
T1 sequence (P00374 1-187): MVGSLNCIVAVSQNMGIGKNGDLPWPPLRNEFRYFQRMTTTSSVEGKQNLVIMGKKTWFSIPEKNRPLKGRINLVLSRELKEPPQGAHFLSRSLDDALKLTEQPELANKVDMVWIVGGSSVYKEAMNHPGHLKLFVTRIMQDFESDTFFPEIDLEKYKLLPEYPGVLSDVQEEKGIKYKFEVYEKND

S. mutans (ATCC:25175) [8] = experiment: Agar well diffusion, inhibition zone; type: cell-based; settings: for zone of inhibition at 15000 µg/mL: Streptococcus mutans, 24 h, read-out: diameter of the IZ, S. mutans (ATCC:25175); for diameter of the IZ, S. mutans (ATCC:25175): 15 mg/mL, 100 μL per well, mm ± SD
Method in brief: as §2

S. mutans (ATCC:25175) [9] = experiment: MIC, twofold serial dilution in agar; type: cell-based; settings: Streptococcus mutans, read-out: MIC, S. mutans (ATCC:25175)
[10] = system: adenovirus type 7 (HAdV7); experiment: Plaque assay, antiviral activity against adenovirus type 7; type: cell-based; settings: nontoxic dose of compound; average of three independent measurements
Method in brief: as §1

C. albicans (ATCC:10231) = experiment: Agar well diffusion, inhibition zone; type: cell-based, Candida albicans; settings: 15 mg/mL, 100 μL per well; mm ± SD
Method in brief: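 Fungal plates were poured and agar dried 15 min. 6 mm wells were cut with a sterile borer and filled with 100 μL test compound solution at 15 mg/mL. Inhibition zone diameter (mm) was read after 48 h incubation. Triplicate, reported as mm ± SD.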

[11] = system: P. aeruginosa (ATCC:27853); experiment: Agar well diffusion, inhibition zone; type: cell-based, Pseudomonas aeruginosa; settings: 15 mg/mL, 100 μL per well; mm ± SD
Method in brief: as §2

K. pneumonia (ATCC:4415) [12] = experiment: Agar well diffusion, inhibition zone; type: cell-based, Klebsiella pneumonia; settings: 15 mg/mL, 100 μL per well; mm ± SD
Method in brief: as §2

E. coli (ATCC:3008) = experiment: Agar well diffusion, inhibition zone; type: cell-based, Escherichia coli; settings: 15 mg/mL, 100 μL per well; mm ± SD
Method in brief: as §2

Hsp90α = Hsp90α (Homo sapiens, UniProt P07900); experiment: Hsp90α; type: biochemical
Method in brief: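 AlphaScreen kit assay for Hsp90α C-terminal binding to PPID. Hsp90α was diluted to 1.5 ng/μL in assay buffer and premixed with test compound. The reaction was started with PPID diluted to 10 ng/μL and run 30 min at room temperature. Glutathione acceptor beads were added for 30 min, then streptavidin donor beads for 1 h, and Alpha counts read. Triplicate; percent inhibition calculated against control.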

[13] = Cytotoxicity test on FRHK-4 cell line; type: cell-based; settings: rhesus monkey, uninfected FRHK-4 cells
Method in brief: (§3)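 Test compound was dissolved at 50 mg/mL in DMSO and decontaminated with 100× antimycotic–antibiotic mix. Cells were seeded at 2 × 10^5 cells/mL and grown 24 h at 37 °C, 5% CO2, to monolayers. Bi-fold dilutions in DMEM were applied for 72 h. Read by daily microscopy for morphology and by trypan blue (0.4%) viable counts. CC50 taken as the concentration giving 50% of untreated-cell OD492.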

[14] = Cytotoxicity test on Vero cell line; type: cell-based; settings: African green monkey, uninfected Vero cells
Method in brief: as §3

[15] = Cytotoxicity test on BGM cell line; type: cell-based; settings: African green monkey, uninfected BGM cells
Method in brief: as §3

Chain of Hsp90α (P07900 535-732 limits assumed): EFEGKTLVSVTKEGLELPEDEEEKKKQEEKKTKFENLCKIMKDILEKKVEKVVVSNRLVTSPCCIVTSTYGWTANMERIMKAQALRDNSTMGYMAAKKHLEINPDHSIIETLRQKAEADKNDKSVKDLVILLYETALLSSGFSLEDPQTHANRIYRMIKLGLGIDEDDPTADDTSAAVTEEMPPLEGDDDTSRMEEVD

Structure (SMILES): CSc1c(-c2nc3ccccc3s2)c(N)n(NS(=O)(=O)c2ccc(C)cc2)c(=O)c1C#N [8b, N-(6-Amino-5-(benzo[d]thiazol-2-yl)-3-cyano-4-(methylthio)-2-oxopyridin-1(2H)-yl)-4-methylbenzenesulfonamide]
- mean % of reduction, herpes simplex virus [1]: 33.3 ± 0.25%
- MIC (K. pneumonia (ATCC:4415) [2]): 125 µg/mL (≈ 258 µM)
- mean % of reduction, CBV4 (coxsackievirus B4 (CBV4)): 30.0 ± 0.15%
- mean % of reduction, HAV HM 175 [3]: 36.7 ± 0.30%
- mean % of reduction, HCVcc genotype 4 [4]: 26.7 ± 0.25%
- zone of inhibition at 15000 µg/mL (S. aureus (ATCC:6538) [5]): 19.3 ± 1 mm
- MIC (S. aureus (ATCC:6538) [6]): 1000 µg/mL (≈ 2070 µM)
- IC50 [7]: 2830 nM
- inhibition at 0.01 µg/mL [7]: 19.9%
- inhibition at 0.1 µg/mL [7]: 40.8%
- inhibition at 1 µg/mL [7]: 50.4%
- inhibition at 10 µg/mL [7]: 57.7%
- zone of inhibition at 15000 µg/mL (S. mutans (ATCC:25175) [8]): 10.7 ± 0.5 mm
- MIC (S. mutans (ATCC:25175) [9]): 250 µg/mL (≈ 517 µM)
- mean % of reduction, adenovirus type 7 [10]: 20.0 ± 0.20%

Structure (SMILES): Nc1n[nH]c2c(-c3nc4ccccc4s3)c(N)n(NS(=O)(=O)c3ccccc3)c(=O)c12 [9a, N-(3,6-Diamino-7-(benzo[d]thiazol-2-yl)-4-oxo-1H-pyrazolo[4,3-c]pyridin-5(4H)-yl)benzenesulfonamide]
- mean % of reduction, herpes simplex virus [1]: 20.0 ± 0.15%
- mean % of reduction, CBV4 (coxsackievirus B4 (CBV4)): 13.3 ± 0.10%
- mean % of reduction, HAV HM 175 [3]: 10.0 ± 0.10%
- mean % of reduction, HCVcc genotype 4 [4]: 13.3 ± 0.10%
- diameter of the IZ, S. aureus (ATCC:6538) (S. aureus (ATCC:6538) [5]): 34.0 ± 1.0 mm
- zone of inhibition at 15000 µg/mL (S. aureus (ATCC:6538) [5]): 34 ± 1 mm
- MIC (S. aureus (ATCC:6538) [6]): 125 µg/mL (≈ 276 µM)
- IC50 [7]: 1540 nM
- inhibition at 0.01 µg/mL [7]: 22.6%
- inhibition at 0.1 µg/mL [7]: 33.8%
- inhibition at 1 µg/mL [7]: 53.6%
- inhibition at 10 µg/mL [7]: 68.4%
- zone of inhibition at 15000 µg/mL (S. mutans (ATCC:25175) [8]): 13.9 ± 0.5 mm
- MIC (S. mutans (ATCC:25175) [9]): 1000 µg/mL (≈ 2210 µM)
- mean % of reduction, adenovirus type 7 [10]: 10.0 ± 0.10%

Structure (SMILES): Cc1ccc(S(=O)(=O)Nn2c(N)c(C#N)cc(C#N)c2=O)cc1 [15b, N-(6-Amino-3,5-dicyano-2-oxopyridin-1(2H)-yl)-4-methylbenzenesulfonamide]
- mean % of reduction, herpes simplex virus [1]: 30.0 ± 0.30%
- mean % of reduction, CBV4 (coxsackievirus B4 (CBV4)): 40.0 ± 0.20%
- diameter of the IZ, C. albicans (ATCC:10231) (C. albicans (ATCC:10231)): no activity
- diameter of the IZ, P. aeruginosa (ATCC:27853) [11]: no activity
- diameter of the IZ, K. pneumonia (ATCC:4415) (K. pneumonia (ATCC:4415) [12]): no activity
- mean % of reduction, HAV HM 175 [3]: 20.0 ± 0.10%
- mean % of reduction, HCVcc genotype 4 [4]: 33.3 ± 0.10%
- diameter of the IZ, S. aureus (ATCC:6538) (S. aureus (ATCC:6538) [5]): no activity
- diameter of the IZ, S. mutans (ATCC:25175) (S. mutans (ATCC:25175) [8]): no activity
- diameter of the IZ, E. coli (ATCC:3008) (E. coli (ATCC:3008)): no activity
- mean % of reduction, adenovirus type 7 [10]: 13.3 ± 0.50%

Structure (SMILES): CCOC(=O)c1cc(C#N)c(=O)n(NS(=O)(=O)c2ccccc2)c1N [15c, Ethyl 2-Amino-5-cyano-6-oxo-1-(phenylsulfonamido)-1,6-dihydropyridine-3-carboxylate]
- IC50 ([1]; Human alphaherpesvirus 1, Vero): 90 µg/mL (≈ 248 µM)
- diameter of the IZ, C. albicans (ATCC:10231) (C. albicans (ATCC:10231)): no activity
- diameter of the IZ, P. aeruginosa (ATCC:27853) [11]: no activity
- diameter of the IZ, K. pneumonia (ATCC:4415) (K. pneumonia (ATCC:4415) [12]): no activity
- IC50 ([3]; Hepatovirus A, FRhK-4): 88 µg/mL (≈ 243 µM)
- inhibition at 0.1 µg/mL (Hsp90α; read-out: percentage inhibition of Hsp90α at 0.1 (μg/mL)): 8.42%
- inhibition at 1 µg/mL (Hsp90α; read-out: percentage inhibition of Hsp90α at 1 (μg/mL)): 26.1%
- inhibition at 10 µg/mL (Hsp90α; read-out: percentage inhibition of Hsp90α at 10 (μg/mL)): 48.7%
- inhibition at 100 µg/mL (Hsp90α; read-out: percentage inhibition of Hsp90α at 100 (μg/mL)): 72.7%
- mean % of reduction, HCVcc genotype 4 [4]: 20.0 ± 0.15%
- diameter of the IZ, S. aureus (ATCC:6538) (S. aureus (ATCC:6538) [5]): no activity
- CC50 at 72 h [13]: 260 µg/mL (≈ 718 µM)
- CC50 at 72 h [14]: 250 µg/mL (≈ 690 µM)
- diameter of the IZ, S. mutans (ATCC:25175) (S. mutans (ATCC:25175) [8]): no activity
- diameter of the IZ, E. coli (ATCC:3008) (E. coli (ATCC:3008)): no activity
- CC50 at 72 h [15]: 260 µg/mL (≈ 718 µM)
- mean % of reduction, adenovirus type 7 [10]: 36.7 ± 0.30%
